From ChEMBL document CHEMBL4346706, “Anti-trypanosomal activity of doubly modified salinomycin derivatives” (Eur J Med Chem, 2019) come the findings set out here.

Data set [1] concerns Trypanosoma brucei. In words: Antitrypanosomal activity against bloodstream form of Trypanosoma brucei 427-221a assessed as increase in iono-phoresis by measuring cell swelling at 100 uM measured every 10 mins for 1 hr by light scattering based microplate reader analysis. It counts as functional, organism-based. In outline:
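Light-scattering swelling assay. Bloodstream forms at 5 × 10^7 cells ml^-1 in Baltz medium with 100 μM ionophore and 0.9% DMSO; controls had DMSO only. Absorbance at 490 nm read every 10 min for one hour. A fall in absorbance is taken as a rise in cell volume. Means of three experiments.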

A short description of data set [2]: Selectivity index, ratio of GI50 for human HL60 cells to GI50 for bloodstream form of Trypanosoma brucei 427-221a. The settings on record: read-out: RatioGI50. It counts as toxicity.
A short description of data set [3]: Cytotoxicity against human HL60 cells assessed as growth inhibition after 24 hrs by resazurin dye based assay. Format: cell-based, HL-60. The method, boiled down:
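HL-60 cells seeded at 5 × 10^4 ml^-1 in Baltz medium with 16.7% heat-inactivated bovine serum, 0.9% DMSO. 37 °C, 5% CO2. Tenfold dilutions from 100 μM to 1 pM. After 24 h, resazurin added and incubation continued a further 48 h. Absorbance read at 570 nm, reference 630 nm. GI50 by linear interpolation against DMSO-only wells. Mean ± SD of three independent experiments.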
On the technique in general: Alamar Blue is a resazurin reagent that responds to reducing activity.

The test system of data set [4] is Trypanosoma brucei. Put plainly: Antitrypanosomal activity against bloodstream form of Trypanosoma brucei 427-221a assessed as growth inhibition measured after 72 hrs by resazurin dye based assay.
The nature of data set [5]: Antiproliferative activity against human HMLER cells assessed as reduction in cell viability after 72 hrs by Cell-Titer Blue reagent based fluorescence microplate reader analysis. It counts as functional.

Molecules are shown by their SMILES. Active and inactive are the calls of the source. The rule behind the calls is not given here.

One may read the GI50 as the concentration giving 50% growth inhibition. As for `CC[C@@H](C(=O)[C@@H](C)[C@@H](O)[C@H](C)[C@@H]1O[C@@H]([C@@H](CC)C(=O)ONC(=O)c2ccccc2O)CC[C@@H]1C)[C@H]1O[C@]2(C=C[C@@H](O)[C@]3(CC[C@@](C)([C@H]4CC[C@](O)(CC)[C@H](C)O4)O3)O2)[C@H](C)C[C@@H]1C`, in data set [1], the outcome was inactive. Also, the selectivity ratio in data set [2] stood at 60.6. Moreover, the concentration for 50% growth inhibition (GI50) at 24 h in data set [3] amounted to 2.12 µM. Moreover, the GI50 in data set [4] amounted to 0.035 µM.
As to `CC[C@@H](C(=O)[C@@H](C)[C@@H](O)[C@H](C)[C@@H]1O[C@@H]([C@@H](CC)C(=O)O)CC[C@@H]1C)[C@H]1O[C@]2(C=C[C@@H](O)[C@]3(CC[C@@](C)([C@H]4CC[C@](O)(CC)[C@H](C)O4)O3)O2)[C@H](C)C[C@@H]1C` [SALINOMYCIN], the selectivity ratio in data set [2] came out at 31.6. For the same compound, in data set [3], the GI50 at 24 h came out at 6.63 µM. Moreover, the GI50 in data set [4] came to 0.21 µM.
Turning to `CC[C@@H](C(=O)[C@@H](C)[C@@H](O)[C@H](C)[C@@H]1O[C@@H]([C@@H](CC)C(=O)ONC(=O)c2ccccc2)CC[C@@H]1C)[C@H]1O[C@]2(C=CC(=O)[C@]3(CC[C@@](C)([C@H]4CC[C@](O)(CC)[C@H](C)O4)O3)O2)[C@H](C)C[C@@H]1C`, in data set [1], the result was inactive. For the same compound, the selectivity ratio in data set [2] was found to be 70. The GI50 at 24 h in data set [3] is 2.24 µM. Further, the GI50 in data set [4] turned out to be 0.032 µM.
In the case of `CC[C@@H](C(=O)[C@@H](C)[C@@H](O)[C@H](C)[C@@H]1O[C@@H]([C@@H](CC)C(=O)NCCc2ccc(F)cc2)CC[C@@H]1C)[C@H]1O[C@]2(C=CC(=O)[C@]3(CC[C@@](C)([C@H]4CC[C@](O)(CC)[C@H](C)O4)O3)O2)[C@H](C)C[C@@H]1C`, in data set [2], the selectivity ratio was found to be 31.7. In data set [3], the GI50 at 24 h is 94.7 µM. In addition, the 50% growth inhibitory concentration (GI50) in data set [4] is 2.99 µM.
Regarding `CC[C@@H](C(=O)[C@@H](C)[C@@H](O)[C@H](C)[C@@H]1O[C@@H]([C@@H](CC)C(=O)O)CC[C@@H]1C)[C@H]1O[C@]2(C=CC(=O)[C@]3(CC[C@@](C)([C@H]4CC[C@](O)(CC)[C@H](C)O4)O3)O2)[C@H](C)C[C@@H]1C`, in data set [1], the outcome was Active. The selectivity ratio in data set [2] was 252. For the same compound, in data set [3], the GI50 at 24 h amounted to 9.21 µM. For the same compound, in data set [4], the concentration for 50% growth inhibition (GI50) came out at 0.037 µM.
With `C#CCNC(=O)[C@H](CC)[C@H]1CC[C@H](C)[C@H]([C@@H](C)[C@H](O)[C@H](C)C(=O)[C@H](CC)[C@H]2O[C@]3(C=C[C@@H](O)[C@]4(CC[C@@](C)([C@H]5CC[C@](O)(CC)[C@H](C)O5)O4)O3)[C@H](C)C[C@@H]2C)O1`, in data set [2], the selectivity ratio came to 11.6. The concentration for 50% growth inhibition (GI50) at 24 h in data set [3] worked out at 35.5 µM. The GI50 in data set [4] was 3.06 µM.
What is called IC50 is the midpoint of a concentration-inhibition curve. Take `C#CCN[C@@H]1C=C[C@]2(O[C@H]([C@@H](CC)C(=O)[C@@H](C)[C@@H](O)[C@H](C)[C@@H]3O[C@@H]([C@@H](CC)C(=O)O)CC[C@@H]3C)[C@@H](C)C[C@H]2C)O[C@@]12CC[C@@](C)([C@H]1CC[C@](O)(CC)[C@H](C)O1)O2`: in data set [1], the outcome was Active. Further, the selectivity ratio in data set [2] came out at 300. Further, in data set [3], the concentration for 50% growth inhibition (GI50) at 24 h was found to be 10.5 µM. Also, the IC50 in data set [5] worked out at 0.1 µM. The concentration for 50% growth inhibition (GI50) in data set [4] is 0.035 µM.
Turning to `CC[C@@H](C(=O)[C@@H](C)[C@@H](O)[C@H](C)[C@@H]1O[C@@H]([C@@H](CC)C(=O)OCC(F)(F)F)CC[C@@H]1C)[C@H]1O[C@]2(C=C[C@@H](O)[C@]3(CC[C@@](C)([C@H]4CC[C@](O)(CC)[C@H](C)O4)O3)O2)[C@H](C)C[C@@H]1C`, the selectivity ratio in data set [2] came to 11.2. In addition, the 50% growth inhibitory concentration (GI50) at 24 h in data set [3] amounted to 32.5 µM. In addition, the concentration for 50% growth inhibition (GI50) in data set [4] amounted to 2.9 µM.
The corresponding values for `C#CCOC(=O)[C@H](CC)[C@H]1CC[C@H](C)[C@H]([C@@H](C)[C@H](O)[C@H](C)C(=O)[C@H](CC)[C@H]2O[C@]3(C=CC(=O)[C@]4(CC[C@@](C)([C@H]5CC[C@](O)(CC)[C@H](C)O5)O4)O3)[C@H](C)C[C@@H]2C)O1` are 9.8, 29.6 µM and 3.03 µM.
Take `C#CCNC(=O)[C@H](CC)[C@H]1CC[C@H](C)[C@H]([C@@H](C)[C@H](O)[C@H](C)C(=O)[C@H](CC)[C@H]2O[C@]3(C=C[C@@H](NCC#C)[C@]4(CC[C@@](C)([C@H]5CC[C@](O)(CC)[C@H](C)O5)O4)O3)[C@H](C)C[C@@H]2C)O1`: the selectivity ratio in data set [2] was determined as 12.8. Also, the GI50 at 24 h in data set [3] turned out to be 38.9 µM. The GI50 in data set [4] stood at 3.04 µM.
For the compound `CC[C@@H](C(=O)[C@@H](C)[C@@H](O)[C@H](C)[C@@H]1O[C@@H]([C@@H](CC)C(=O)OCC(F)(F)F)CC[C@@H]1C)[C@H]1O[C@]2(C=CC(=O)[C@]3(CC[C@@](C)([C@H]4CC[C@](O)(CC)[C@H](C)O4)O3)O2)[C@H](C)C[C@@H]1C`, the selectivity ratio in data set [2] is > 33.2. In data set [3], the GI50 at 24 h was > 100 µM. Further, the concentration for 50% growth inhibition (GI50) in data set [4] was determined as 3.01 µM.
For `Cc1ccc(C(=O)Nc2ccc(S(=O)(=O)O)c3cc(S(=O)(=O)O)cc(S(=O)(=O)O)c23)cc1NC(=O)c1cccc(NC(=O)Nc2cccc(C(=O)Nc3cc(C(=O)Nc4ccc(S(=O)(=O)O)c5cc(S(=O)(=O)O)cc(S(=O)(=O)O)c45)ccc3C)c2)c1` [SURAMIN], in that order: > 3120, > 100 µM and 0.032 µM.
`CC[C@@H](C(=O)[C@@H](C)[C@@H](O)[C@H](C)[C@@H]1O[C@@H]([C@@H](CC)C(=O)ONC(=O)c2ccccc2O)CC[C@@H]1C)[C@H]1O[C@]2(C=CC(=O)[C@]3(CC[C@@](C)([C@H]4CC[C@](O)(CC)[C@H](C)O4)O3)O2)[C@H](C)C[C@@H]1C`: the result in data set [1] was inactive. Besides, the selectivity ratio in data set [2] amounted to 56.8. The 50% growth inhibitory concentration (GI50) at 24 h in data set [3] stood at 1.93 µM. Besides, the 50% growth inhibitory concentration (GI50) in data set [4] was 0.034 µM.
Take `CC[C@@H](C(=O)[C@@H](C)[C@@H](O)[C@H](C)[C@@H]1O[C@@H]([C@@H](CC)C(=O)ONC(=O)c2ccccc2)CC[C@@H]1C)[C@H]1O[C@]2(C=C[C@@H](O)[C@]3(CC[C@@](C)([C@H]4CC[C@](O)(CC)[C@H](C)O4)O3)O2)[C@H](C)C[C@@H]1C`: the selectivity ratio in data set [2] came out at 21.1. Moreover, the 50% growth inhibitory concentration (GI50) at 24 h in data set [3] was found to be 3.58 µM. Also, in data set [4], the GI50 is 0.17 µM.
For `C#CCOC(=O)[C@H](CC)[C@H]1CC[C@H](C)[C@H]([C@@H](C)[C@H](O)[C@H](C)C(=O)[C@H](CC)[C@H]2O[C@]3(C=C[C@@H](O)[C@]4(CC[C@@](C)([C@H]5CC[C@](O)(CC)[C@H](C)O5)O4)O3)[C@H](C)C[C@@H]2C)O1`, in that order: 10.2, 30 µM and 2.93 µM.
In the case of `CC[C@@H](C(=O)[C@@H](C)[C@@H](O)[C@H](C)[C@@H]1O[C@@H]([C@@H](CC)C(=O)NCCc2ccc(F)cc2)CC[C@@H]1C)[C@H]1O[C@]2(C=C[C@@H](O)[C@]3(CC[C@@](C)([C@H]4CC[C@](O)(CC)[C@H](C)O4)O3)O2)[C@H](C)C[C@@H]1C`, the selectivity ratio in data set [2] stood at 4. Besides, the GI50 at 24 h in data set [3] was 11.6 µM. The 50% growth inhibitory concentration (GI50) in data set [4] stood at 2.87 µM.
For `C#CCNC(=O)[C@H](CC)[C@H]1CC[C@H](C)[C@H]([C@@H](C)[C@H](O)[C@H](C)C(=O)[C@H](CC)[C@H]2O[C@]3(C=CC(=O)[C@]4(CC[C@@](C)([C@H]5CC[C@](O)(CC)[C@H](C)O5)O4)O3)[C@H](C)C[C@@H]2C)O1`, in that order: 12.1, 38.6 µM and 3.18 µM.
